Columns and labels:
[1] = Stability of dosing preparation in EPTG excipient formula; format: physicochemical
human LNCaP/AR-Luc cells [2] = assay: Lung metastasis of LNCaP/AR-Luc xenograft by ex vivo bioluminescence imaging; format: in vivo; settings: SCID-NSG mice, decursinol 4.5 mg/mouse/day gavage; control 100% (10 out of 10)
[3] = Single dose pharmacokinetic study in CD-1 mice; format: in vivo; settings: male, CD-1, mouse, plasma, po, 120 mg/kg
Summary of the method: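 Male CD-1 mice (7 weeks, ≥1 week on AIN-93M diet) were given a single gavage of 120 mg/kg (3 mg/25 g) in 0.2 mL EPTG 3:6:1:5. Groups of 5–7 were killed at 0.1, 0.25, 0.5, 1, 2, 3, 6, 12 and 24 h. Heparinized cardiac blood was spun at 5000 g for 5 min. Plasma was extracted with ethyl acetate and run on HPLC. AUC0–24h was calculated noncompartmentally; mean ± SEM.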

[4] = system: LNCaP/AR-luc xenograft tumor; assay: Histopathology of H&E stained xenograft tumor sections; format: in vivo, human; settings: vs vehicle groups within each experiment
Summary of the method: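 Tumors dissected at necropsy and fixed in neutral-buffered formalin. H&E-stained sections were examined for necrotic areas, hemorrhage and intravascular cancer-cell emboli.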

Subchronic [5] = format: in vivo, mouse; settings: for Body Weight / Organ height (Mean ± SD) Brain / Organ height (Mean ± SD) Heart / Organ height (Mean ± SD) Kidney / Organ height (Mean ± SD) Liver / Organ height (Mean ± SD) Lung / Organ height (Mean ± SD) Prostate / Organ height (Mean ± SD) Spleen / Organ height (Mean ± SD) Testes: male CD-1 mice, N=6
Summary of the method: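 24 male CD-1 mice (acclimated 2 weeks) were stratified by weight into 4 groups (N=6). They were gavaged daily, 7 days/week, for 4 weeks with 80, 120 or 160 mg/kg in EPTG 3:6:1:5, or 200 μL vehicle. Body weight was measured weekly, with the dose adjusted to it. At euthanasia organs were weighed, and plasma taken 3 h after the last dose was assayed by HPLC; […].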

human LNCaP/AR-Luc cells [6] = assay: LNCaP/AR-Luc xenograft growth in SCID-NSG mice; format: in vivo; settings: decursinol 4.5 mg/mouse/day gavage, 7 days per week, vs vehicle
Summary of the method: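 Male SCID-NSG mice (n=20/group) received daily gavage in EPTG 3:6:1:20 (300 μL) starting 7 days before s.c. inoculation of 20,000 LNCaP/AR-Luc cells (1:1 Matrigel:serum-free medium, lower right flank). Caliper measurement twice weekly; volume = (L×W²)/2. Tumors weighed at necropsy. Only the 10 largest tumors per group were analyzed; mean ± SD.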

[7] = Plasma decursinol by HPLC at 3 h after the last dose in SCID-NSG mice; format: in vivo, mouse
Summary of the method: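 Plasma was collected 3 h after the last daily gavage dose (4.5 mg/mouse in EPTG 3:6:1:20) from tumor-bearing male SCID-NSG mice. Plasma with chrysin internal standard was extracted twice with ethyl acetate, dried and reconstituted in methanol. HPLC used a C18 column at room temperature with a water/acetonitrile gradient (20–90% over 15 min, then 90% for 8 min) and diode-array detection at 330 nm.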

[8] = Body weight and organ weight of tumor-bearing SCID-NSG mice; format: in vivo; settings: decursinol 4.5 mg/mouse/day
Subchronic [9] = format: in vivo, mouse; settings: 4 weeks; for Plasma biochemistry (Mean ± SD) ALB / Plasma biochemistry (Mean ± SD) ALP / Plasma biochemistry (Mean ± SD) ALT / Plasma biochemistry (Mean ± SD) AST / Plasma biochemistry (Mean ± SD) Amy / Plasma biochemistry (Mean ± SD) BUN / Plasma biochemistry (Mean ± SD) Chol / Plasma biochemistry (Mean ± SD) Gluc / Plasma biochemistry (Mean ± SD) T.Bili: male CD-1 mice, N=6
Summary of the method: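 After 4 weeks of daily gavage (80, 120 or 160 mg/kg in EPTG 3:6:1:5, or vehicle) in male CD-1 mice, heparinized blood was taken by cardiac puncture at euthanasia. Plasma ALT, AST, ALP, albumin, amylase, BUN, creatinine, glucose, cholesterol and total bilirubin were measured by a veterinary diagnostic laboratory.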

[10] = DOH-3: 3 mg per 25 g body weight (120 mg/kg) daily gavage, 4 weeks
[11] = DOH-4: 4 mg per 25 g body weight (160 mg/kg) daily gavage, 4 weeks
[12] = DOH-3: 3 mg per 25 g body weight (120 mg/kg) daily gavage
[13] = DOH-4: 4 mg per 25 g body weight (160 mg/kg) daily gavage

For `CC1(C)Oc2cc3oc(=O)ccc3cc2C[C@@H]1O` [decursinol], the “time in uniformly dispersed state after dilution from stock concentrate” value ([1]; EPTG (3:6:1:20) formula) was ≤ 20 min, the “time remaining as clear solution” value ([1]; new EPTG (3:6:1:5)) was “more than 1 hour” and the lung metastasis rate (human LNCaP/AR-Luc cells [2]) was 60%. For the same compound, the AUC(0-t) [3] was 193 µg·h/mL, the “necrosis extent in tumor sections” value [4] was “did not noticeably differ” and the “plasma decursinol level (3 h post last dose)” value (Subchronic [5]; CD-1 mice, 80, 120, and 160 mg decursinol/kg daily gavage, 4 weeks, EPTG 3:6:1:5) was “increase in a dose-dependent manner”. For the same compound, the body weight change (Subchronic [5]; CD-1 mice, daily gavage as high as 4 mg/25 g or 160 mg per kg, 4 weeks) was “did not cause body weight change”, the “weights of liver, kidney, prostate, spleen, lung, heart, testes and brain” value (Subchronic [5]; CD-1 mice, subchronic dosing 4 weeks, 80-160 mg/kg) was “did not affect” and the “Body Weight” value (Subchronic [5]; [10]) was 35.97 ± 2.10 g. For the same compound, the “Organ height (Mean ± SD) Brain” value (Subchronic [5]; [10]) was 0.53 ± 0.03 g, the “Organ height (Mean ± SD) Heart” value (Subchronic [5]; [10]) was 0.19 ± 0.01 g and the “Organ height (Mean ± SD) Kidney” value (Subchronic [5]; [10]) was 0.59 ± 0.08 g. The “Organ height (Mean ± SD) Liver” value (Subchronic [5]; [10]) was 1.58 ± 0.14 g, the “Organ height (Mean ± SD) Lung” value (Subchronic [5]; [10]) was 0.20 ± 0.02 g and the “Organ height (Mean ± SD) Prostate” value (Subchronic [5]; [10]) was 0.10 ± 0.02 g. The “Organ height (Mean ± SD) Spleen” value (Subchronic [5]; [10]) was 0.09 ± 0.02 g, the “Organ height (Mean ± SD) Testes” value (Subchronic [5]; [10]) was 0.25 ± 0.03 g and the “Body Weight” value (Subchronic [5]; [11]) was 35.38 ± 1.71 g. For the same compound, the “Organ height (Mean ± SD) Brain” value (Subchronic [5]; [11]) was 0.53 ± 0.02 g, the “Organ height (Mean ± SD) Heart” value (Subchronic [5]; [11]) was 0.20 ± 0.01 g and the “Organ height (Mean ± SD) Kidney” value (Subchronic [5]; [11]) was 0.60 ± 0.08 g. For the same compound, the “Organ height (Mean ± SD) Liver” value (Subchronic [5]; [11]) was 1.54 ± 0.17 g, the “Organ height (Mean ± SD) Lung” value (Subchronic [5]; [11]) was 0.22 ± 0.01 g and the “Organ height (Mean ± SD) Prostate” value (Subchronic [5]; [11]) was 0.12 ± 0.02 g. For the same compound, the “Organ height (Mean ± SD) Spleen” value (Subchronic [5]; [11]) was 0.09 ± 0.02 g, the “Organ height (Mean ± SD) Testes” value (Subchronic [5]; [11]) was 0.24 ± 0.05 g and the “decreased LNCaP/AR-Luc xenograft tumor growth (top 10 tumors)” value (human LNCaP/AR-Luc cells [6]) was 75%. For the same compound, the “plasma decursinol level, decursinol dosing over equi-molar D/DA dosing” value ([7]; SCID-NSG mice, 3 hours after the last dose) was 1.7 folds, the concentration at 3 h ([7]; male, SCID-NSG, mouse, plasma, oral, 4.5 mg/mouse) was 4100 ng/mL and the “weight of liver, kidney, testes and prostate at study termination” value ([8]; SCID-NSG mice, vs vehicle- or D/DA-treated mice) was “not statistically different”. For the same compound, the Body Weight ([8]; tumor-bearing SCID-NSG mice, noticeable at 7-8 weeks of treatment) was “progressive body weight disadvantage”, the “plasma biochemistry (ALP, AST, ALT, Amy, ALB, BUN, Gluc, Chol, T. Bili)” value (Subchronic [9]; CD-1 mice, among the 4 groups) was “not statistically different” and the “Plasma biochemistry (Mean ± SD) ALB” value (Subchronic [9]; [12]) was 2.7 ± 0.2 g/dL. For the same compound, the “Plasma biochemistry (Mean ± SD) ALP” value (Subchronic [9]; [12]) was 47.2 ± 14.6 U/L, the “Plasma biochemistry (Mean ± SD) ALT” value (Subchronic [9]; [12]) was 34.3 ± 21.7 U/L and the “Plasma biochemistry (Mean ± SD) AST” value (Subchronic [9]; [12]) was 82.5 ± 29.6 U/L. The “Plasma biochemistry (Mean ± SD) Amy” value (Subchronic [9]; [12]) was 780.2 ± 70.1 U/L, the “Plasma biochemistry (Mean ± SD) BUN” value (Subchronic [9]; [12]) was 12.3 ± 2.5 mg/dL and the “Plasma biochemistry (Mean ± SD) Chol” value (Subchronic [9]; [12]) was 182.0 ± 38.8 mg/dL. For the same compound, the “Plasma biochemistry (Mean ± SD) Gluc” value (Subchronic [9]; [12]) was 367.3 ± 69.0 mg/dL, the “Plasma biochemistry (Mean ± SD) T.Bili” value (Subchronic [9]; [12]) was 0.27 ± 0.05 mg/dL and the “Plasma biochemistry (Mean ± SD) ALB” value (Subchronic [9]; [13]) was 2.3 ± 0.3 g/dL. For the same compound, the “Plasma biochemistry (Mean ± SD) ALP” value (Subchronic [9]; [13]) was 45.5 ± 9.1 U/L, the “Plasma biochemistry (Mean ± SD) ALT” value (Subchronic [9]; [13]) was 21.0 ± 7.6 U/L and the “Plasma biochemistry (Mean ± SD) AST” value (Subchronic [9]; [13]) was 72.3 ± 29.9 U/L. The “Plasma biochemistry (Mean ± SD) Amy” value (Subchronic [9]; [13]) was 668.0 ± 117.1 U/L, the “Plasma biochemistry (Mean ± SD) BUN” value (Subchronic [9]; [13]) was 14.0 ± 2.2 mg/dL and the “Plasma biochemistry (Mean ± SD) Chol” value (Subchronic [9]; [13]) was 161.0 ± 20.5 mg/dL. For the same compound, the “Plasma biochemistry (Mean ± SD) Gluc” value (Subchronic [9]; [13]) was 408.3 ± 130.0 mg/dL and the “Plasma biochemistry (Mean ± SD) T.Bili” value (Subchronic [9]; [13]) was 0.32 ± 0.10 mg/dL.
